Screening data as filed in PubChem BioAssay.
Rows were chosen to be rich in hits. Some 1.6% of all compounds tested hit in one or more screens of this group.
SUMO HTRF inh = inhibitors of in vitro SUMOylation cascade, primary screen, biochemical, HTRF, uHTS. HTRF SUMOylation assay, SAE1/SAE2 + UBC9. inhibition, % at 35 µM. 290,000 tested, 0.36% active; in the data active means inhibition above about 50%, passing the limit was not always enough
Apaf-1 inh = inhibitors of human Apaf-1 apoptosome, primary screen, biochemical, DEVD-Rh110 fluorescence, uHTS. Apoptotic protease-activating factor 1 (Homo sapiens), O14727. reconstituted apoptosome caspase-3 activity. inhibition, % at 20 µM. 330,000 tested, 0.71% active; active means inhibition of at least 40% at 20 µM;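 further: plate controls were DMSO wells for no effect and DEVD-CHO caspase inhibitor wells for full effect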
Target sequence (O14727 whole entry, looked up): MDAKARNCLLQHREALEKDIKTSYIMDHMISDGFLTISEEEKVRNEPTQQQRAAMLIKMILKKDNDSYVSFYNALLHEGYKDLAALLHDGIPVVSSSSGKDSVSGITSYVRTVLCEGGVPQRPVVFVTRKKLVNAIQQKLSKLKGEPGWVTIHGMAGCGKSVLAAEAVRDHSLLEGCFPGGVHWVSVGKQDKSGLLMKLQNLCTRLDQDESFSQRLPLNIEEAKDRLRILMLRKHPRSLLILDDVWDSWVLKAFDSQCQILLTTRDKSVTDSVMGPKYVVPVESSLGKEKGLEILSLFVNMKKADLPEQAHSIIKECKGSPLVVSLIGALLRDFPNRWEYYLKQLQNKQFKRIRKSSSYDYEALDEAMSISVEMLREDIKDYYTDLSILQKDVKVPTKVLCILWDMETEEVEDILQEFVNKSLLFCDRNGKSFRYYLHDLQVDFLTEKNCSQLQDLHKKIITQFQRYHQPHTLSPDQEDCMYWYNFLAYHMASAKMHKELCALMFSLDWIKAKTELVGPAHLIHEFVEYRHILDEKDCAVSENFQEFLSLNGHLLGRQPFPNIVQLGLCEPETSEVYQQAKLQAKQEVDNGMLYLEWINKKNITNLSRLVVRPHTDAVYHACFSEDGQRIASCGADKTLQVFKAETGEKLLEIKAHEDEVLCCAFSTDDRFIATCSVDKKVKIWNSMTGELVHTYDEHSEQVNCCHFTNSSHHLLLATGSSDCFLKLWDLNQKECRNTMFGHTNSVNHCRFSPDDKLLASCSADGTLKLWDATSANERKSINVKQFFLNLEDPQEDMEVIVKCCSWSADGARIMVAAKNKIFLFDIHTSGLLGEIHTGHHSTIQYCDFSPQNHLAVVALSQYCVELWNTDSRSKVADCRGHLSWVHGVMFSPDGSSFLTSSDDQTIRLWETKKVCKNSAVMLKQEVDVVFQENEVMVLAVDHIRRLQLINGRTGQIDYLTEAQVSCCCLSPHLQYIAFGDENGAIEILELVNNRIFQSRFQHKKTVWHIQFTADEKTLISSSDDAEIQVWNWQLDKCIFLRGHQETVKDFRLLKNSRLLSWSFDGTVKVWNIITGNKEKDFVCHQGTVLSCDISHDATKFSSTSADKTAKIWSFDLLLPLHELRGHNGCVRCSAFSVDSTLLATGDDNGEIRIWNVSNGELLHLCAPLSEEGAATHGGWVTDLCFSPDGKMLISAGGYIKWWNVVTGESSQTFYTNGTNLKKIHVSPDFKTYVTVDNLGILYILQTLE
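Material: reconstituted apoptosome with Apaf-1, cytochrome c, caspase-9, procaspase-3, dATP. Technique: Rh110 fluorescence intensity. Buffer or medium: pH 7.5 Hepes buffer with CHAPS, BSA, DTT. Times: 30 min plus 50 min, RT.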
TDP2 absorb = human TDP2 enzyme inhibitors, primary screen, biochemical, epi absorbance, recombinant enzyme; AID 720702, 2013; 370,000 tested, 0.34% active; T5PNP hydrolysis, p-nitrophenol absorbance 415 nm; inhibition, % at 12.8 µM; Tyrosyl-DNA phosphodiesterase 2 (Homo sapiens), O95551;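 active means inhibition above the mean of all tested compounds plus 3 SD, set per campaign, cut at about 25% in these data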;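 further: 0% = DMSO with enzyme and 100% = buffer with substrate but no TDP2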
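System – recombinant human TDP2 · Quantity – TDP2 enzyme at 120 nM final · Doses – single concentration, 12.8 µM nominal, with 1% DMSO · Incubation – 2 h at 37 °C · Measured by – epi absorbance of p-nitrophenol freed from T5PNP by hydrolysis · Read-out – % inhibition relative to enzyme-containing and enzyme-free wells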
GSTO1 inh = inhibitors of recombinant GSTO1, primary screen, counter-screen for RBBP9 inhibitor project, biochemical, fluorescence polarization. Glutathione S-transferase omega-1 (Homo sapiens), P78417. activity-based probe fluorescence polarization. 300,000 tested, 1.1% active. inhibition, % at 5.96 µM;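 active means inhibition above the campaign mean inhibition plus 3 SD, cut at about 35% in these data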;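 further: 0% = GSTO1-1 with DMSO and 100% = wells lacking GSTO1-1 enzyme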
PAD4 inh = human PAD4 inhibitors, primary screen, biochemical, fluorescence polarization, 1536-well format; inhibition, % at 6.36 µM; recombinant PAD4, RCA probe fluorescence polarization; 330,000 tested, 0.41% active; AID 485272, 2010; Protein-arginine deiminase type-4 (Homo sapiens), Q9UM07;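 active means percent inhibition above a cutoff equal to the mean of all tested compounds plus 3 SD, cut at about 15% in these data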;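 further: 0% = PAD4 with RCA probe and DMSO and 100% = probe without PAD4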
GASC-1 inh = inhibitors of GASC-1 histone demethylase, primary screen, biochemical, fluorescence, DELFIA europium. Lysine-specific demethylase 4C (Homo sapiens), Q9H3R0. GST-JMJD2C(1-420) H3K9me3 demethylation. inhibition, % at 2.35 µM. 330,000 tested, 0.069% active. AID 2099, 2009;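 active means more than half of a compound's replicate wells show inhibition beyond 50%, single wells judged on their own value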;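 further: signal counts dimethyl H3K9 product captured on neutravidin plate; 0% = median of DMSO wells and 100% = 0.3 times that DMSO median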
GSTO1 inh conf = GSTO1 inhibitor hit confirmation, counter-screen for RBBP9 inhibitor project, biochemical, fluorescence polarization, triplicate; AID 2176, 2009; inhibition, % at 5.96 µM; 2,400 tested, 54% active; recombinant GSTO1, probe fluorescence polarization; shares compounds with GSTO1 inh;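 active means inhibition above the primary screen's cutoff, its mean inhibition plus 3 SD, cut at about 35% in these data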;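 further: loss of polarization as inhibitors block binding of rhodamine sulfonate ester activity probe; 0% = GSTO1 with DMSO and 100% = wells lacking GSTO1 enzyme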
PAD4 FP conf = human PAD4 inhibitors, confirmation, biochemical, fluorescence polarization; shares compounds with PAD4 inh; recombinant PAD4, RCA probe fluorescence polarization; inhibition, % at 6.36 µM; 1,200 tested, 28% active; AID 488796, 2010;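 active means mean inhibition across replicates above the hit cutoff set by the earlier primary screen, cut at about 15% in these data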;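 further: inhibitors block active-site labeling by the probe so polarization falls; 0% = PAD4 with probe and DMSO and 100% = probe without PAD4 enzyme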
Apaf-1 inh conf = Apaf-1 inhibitors, single-dose retest, confirmation, biochemical, fluorescence, DEVD-Rh110, 20 µM; shares compounds with Apaf-1 inh; reconstituted apoptosome, caspase-3 DEVD-Rh110 fluorescence; inhibition, % at 20 µM; 1,800 tested, 25% active;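 active means mean inhibition of at least 40% at 20 µM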;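 further: plate controls were DMSO wells for no effect and DEVD-CHO caspase inhibitor control wells for full effect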
Rh110 quench = Rh110 fluorescence interference by putative Apaf-1 inhibitors, confirmation, artefact control for Apaf-1 inhibitor project, biochemical, 20 µM; shares compounds with Apaf-1 inh; quenched caspase reaction; activation (fluorescence interference), % at 20 µM; 1,800 tested, under 10 active; AID 504615, 2011;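 active means signal rise of 40% or more at 20 µM, treated as a fluorescence artifact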
Fluor interf inh = fluorescence interference of Apaf-1 inhibitor hits, dose response, artefact control for Apaf-1 inhibitor project. 460 tested, under 10 active. fluorescence interference counterscreen, Apaf-1 assay format. AID 588538, 2011. IC50, µM. shares compounds with Apaf-1 inh; call rule not given here
TDP2 confirm = human TDP2 enzyme inhibitors, retest, confirmation, biochemical, epi absorbance, recombinant enzyme; shares compounds with TDP2 absorb; absorbance read-out; inhibition, % at 12.8 µM; 1,100 tested, 22% active; AID 743263, 2014; in the data active means inhibition above about 25%;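 further: 0% = vehicle with enzyme and 100% = no enzyme buffer only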
Active calls of the source: *; u = inconclusive; x = not tested or not shown.

SMILES	SUMO HTRF inh	Apaf-1 inh	TDP2 absorb	GSTO1 inh	PAD4 inh	GASC-1 inh	GSTO1 inh conf	Apaf-1 inh conf	Rh110 quench	TDP2 confirm	others
Cc1ccc(S(=O)(=O)/N=C2\C=C(Nc3cccc(C(=O)O)c3)C(=O)c3ccccc32)cc1	u	93.6*	84.8*	89.5*	62.9*	2.7	85.1*	97.7*	8.8	77.0*	PAD4 FP conf=46.1*;Fluor interf inh=>100
COc1ccc(S[C@]2(C(=O)N3CCN(C(C)=O)CC3)CC(=O)N(C(=O)CCc3ccccc3)[C@@H]2c2ccc(OC)cc2)cc1	x	x	-8.4	x	x	x	x	x	x	x
O=C(C=Cc1ccc2c(c1)OCO2)c1ccccc1	x	x	-3.5	x	x	x	x	x	x	x
Cc1c(NC(=O)C2CCCN(S(=O)(=O)c3ccccc3[N+](=O)[O-])C2)c(=O)n(-c2ccccc2)n1C (stereo not drawn)	x	x	0.3	x	x	x	x	x	x	x
Cc1c(NC(=O)C(C)OC(=O)c2ccc([N+](=O)[O-])s2)c(=O)n(-c2ccccc2)n1C (stereo not drawn)	8.5	24.2	43.7*	43.9*	-10.0	7.7	13.3	x	x	31.8*
CC1=C2NC(N)=[N+](Cc3ccc4c(c3)OCO4)CC2n2c(=O)n(-c3ccccc3)c(=O)n2C1 (stereo not drawn)	x	x	-6.6	x	x	x	x	x	x	x
O=c1cc(-c2ccc(Cl)cc2)[nH][nH]1	23.6	6.8	74.3*	49.3*	59.8*	-5.4	9.9	x	x	10.0	PAD4 FP conf=-11.0
C=CCn1c(N)c(C(=O)NCC2CCCO2)c2nc3ccccc3nc21 (stereo not drawn)	95.1*	77.7*	35.0*	79.9*	12.4	13.9	4.9	11.0	-187.4	-8.5
CCc1ccc(S(=O)(=O)Nc2ccc(O)c3ccccc23)cc1	57.7	13.6	53.6*	53.4*	12.3	5.0	1.6	x	x	8.0
O=S(=O)(Nc1ccc(O)c2ccccc12)c1ccc(F)cc1	x	38.0	46.6*	63.8*	3.2	-5.7	11.2	x	x	19.3
Oc1ccc2ccccc2c1C=Nc1ccc(N2CCOCC2)cc1	4.8	28.8	31.4*	41.4*	45.8*	-5.2	37.8*	x	x	4.6	PAD4 FP conf=1.1
Cc1ccc(N2C(=O)c3cccc4c(N)ccc(c34)C2=O)c2cccnc12	29.9	-4.6	-1.3	-20.9	-21.0	15.9	x	x	x	x
Nc1ccc(/C=C/c2ccc3ncccc3c2)cc1	32.9	4.3	9.3	6.1	6.5	8.0	x	x	x	x
COc1cccc(C(c2c(C)[nH]n(-c3ccccc3)c2=O)c2c(C)[nH]n(-c3ccccc3)c2=O)c1O	x	94.4*	80.0*	64.7*	64.5*	41.6	37.9*	30.7	9.5	6.0	PAD4 FP conf=-3.0
